The record followed here is paper PMC11550832 (Nature Communications, 2024).

One data set addresses PD-L1 on 4T1 cells (Mus musculus, UniProt Q9EP73). Put plainly: Surface PD-L1 level after treatment. The format is cell-based. As to conditions: 4T1, nanoparticles 50 μM or antibody 68 nM, 4 h, flow cytometry. In short, it runs like this:
(§1)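 Cells were washed and moved to medium without FBS or penicillin/streptomycin. They were treated 4 h at 37 °C, 5% CO₂ with nanoparticles (50 μM) or anti-PD-L1 antibody (68 nM). Surface PD-L1 was stained 15 min at 4 °C with BV421 antibody (1:200), anti-human for SKBR-3 and anti-mouse for 4T1. Cells were PBS-washed three times and analysed by flow cytometry.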

The next data set deals with LLC cells. The data set can be described thus: Cytotoxicity, CCK-8. The class given is cell-based, mouse. As to conditions: CCK-8, 24 h, 1-200 μM, TPM1 finding at 100 μM or 200 μM. The gist of the method:
(§2)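 Cells at 8 × 10³ per well were exposed to 1, 10, 50, 100 and 200 μM nanoparticles in DMEM, RPMI-1640 or McCoy's 5A complete medium for 24 h. CCK-8 was added for a further 2 h and OD450 read. Viability (%) = [(treated − blank)/(control − blank)] × 100.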

For data set [1], the system named is 4T1 cells. Put plainly: Cellular distribution of peptide nanoparticles. The format is cell-based, mouse. As to conditions: 4T1, 50 μM, 4 h.
In data set [2] the target is T1, human PD-L1 recombinant protein (Homo sapiens, UniProt Q9NZQ7). Put plainly: PD-L1-induced fibrillar transformation in aqueous solution. The following applies: 24 h incubation. The class given is biochemical. In short, it runs like this: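 Recombinant human PD-L1 was added to 50 μM nanoparticle solution at molar ratios of 1:100, 1:500, 1:1000, 1:2000 and 1:5000. Mixtures were incubated 0.5 h, 4 h and 24 h, then prepared for TEM to view morphology change.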

Data set [3] deals with T1, human PD-L1 recombinant protein. Put plainly: CD and FTIR spectroscopy of β-sheet formation. As to conditions: human PD-L1, 24 h, 50 μM, ratio 1000:1. The format is biochemical. The gist of the method:
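Nanoparticles were incubated with or without recombinant human PD-L1. β-sheet formation was then detected by CD spectroscopy, with FTIR alongside.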

The test system of data set [4] is SKBR-3 cells. The data set can be described thus: Cellular distribution of peptide nanoparticles. The format is cell-based, human. As to conditions: SKBR-3, 50 μM, 4 h.
The test system of another data set is HFF cells. Put plainly: Cytotoxicity, CCK-8. The class given is cell-based, human. The following applies: CCK-8, 24 h, 1, 10, 50, 100 and 200 μM, n = 5. The gist of the method:
as §2

The nature of another data set: Particle size by DLS. The following applies: aqueous solution, 200 μM. The format is physicochemical.
The next data set deals with PD-L1 on SKBR-3 cells (Homo sapiens, UniProt Q9NZQ7). Put plainly: Surface PD-L1 level after treatment. The format is cell-based. The following applies: SKBR-3, nanoparticles 50 μM or antibody 68 nM, 4 h, flow cytometry. In short, it runs like this:
as §1

The subject of data set [5] is SKBR-3 cells. The data set can be described thus: Cytotoxicity, CCK-8. The format is cell-based, human. As to conditions: SKBR-3, CCK-8, 24 h, 1-200 μM; TPM1 finding at 100 μM or 200 μM. The gist of the method: as §2
Data set [6] in a line: Critical aggregation concentration. The class given is physicochemical. As to conditions: pyrene probe, I1 (373 nm)/I3 (384 nm), 0.01-50 μM, 37 °C for 2 h, fluorescence. The gist of the method: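 Pyrene fluorescence was excited at 335 nm and emission recorded. The I1 (373 nm)/I3 (384 nm) intensity ratio was used to derive the critical aggregation concentration.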
Data set [7] concerns the target PD-L1 on the membrane of SKBR-3 cells (Homo sapiens, UniProt Q9NZQ7). Put plainly: Co-location of nanoparticles and PD-L1 on cell membrane. The format is cell-based. As to conditions: SKBR-3, 4 h, FITC immunofluorescence. In short, it runs like this: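 PD-L1 on cells was immunostained with a FITC-labelled goat anti-mouse secondary (1:1000, 1 h, room temperature) after PBS washes. Nuclei were stained with DAPI and cells imaged by confocal microscopy. Co-localization with the nanoparticle signal was quantified computationally.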

In data set [8] the test system is mice bearing 4T1 breast cancer. The data set can be described thus: In vivo inflammatory effect, serum TNF, IL-6, IL-1β ELISA. The arrangement: species or system mouse. As to conditions: 21 days after a single dose, 4T1 tumour mice, n = 5. In short, it runs like this: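 Serum was taken from 4T1 tumour-bearing mice (n = 5 per group) 21 days after a single dose. Arms: PBS 200 μL i.v., nanoparticles 13 mg/kg via tail vein, anti-PD-L1 antibody 5 mg/kg. TNF, IL-6 and IL-1β were measured by ELISA.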
For orientation: In an ELISA, binding on a coated surface is turned into a signal by an enzyme label.

A short description of data set [9]: TEM morphology of nanoparticles. The class given is physicochemical. The following applies: 50 μM, uranyl acetate stain. In short, it runs like this:
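A 50 μM nanoparticle solution was dried on holey-carbon copper grids and stained with 2% uranyl acetate for 3 min. Grids were imaged by TEM at 120 kV.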

A further data set has as its system mice bearing 4T1 tumour. The data set can be described thus: Bio-distribution, ex vivo fluorescence imaging. The format is in vivo, mouse. As to conditions: single i.v. 13 mg/kg, 4T1 tumour mice, post-injection. The gist of the method: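 Female Balb/c mice (6–8 weeks) carrying subcutaneous 4T1 tumours (1 × 10⁶ cells, right flank) got a single tail-vein dose of 13 mg/kg nanoparticle. n = 3 per group per time point. Tumour, heart, liver, spleen, lung, kidney, intestine and muscle were harvested at 2, 4, 6, 8, 10, 24, 48, 72 and 168 h post-injection and imaged ex vivo by fluorescence.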

The next data set can be described thus: Zeta potential by DLS. The format is physicochemical. As to conditions: 200 μM, mean n = 3.
In data set [10] the test system is 4T1 cells. Put plainly: Intracellular distribution of internalized TPM2 and TPM3. As to conditions: 50 μM, 4, 24 and 48 h, LysoTracker, CLSM. The format is cell-based, mouse.
Data set [11] concerns 4T1 cells co-cultured with activated CD8+ T cells. Put plainly: Killing effect of activated CD8+ T cells on treated 4T1 cells. The class given is cell-based, mouse. As to conditions: co-culture of 4T1 and activated CD8+ T cells. The gist of the method:
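Splenic mouse CD8⁺ T cells were expanded with IL-2 and activated with anti-CD3/CD28 beads. 4T1 cells were pretreated 4 h with test compound or anti-PD-L1 antibody (68 nM), washed, then co-cultured with T cells (1:10) for 24 h. T cells alone on 4T1 served as control. Read-outs: CCK-8 viability (6 × 10³ cells/well) or calcein-AM staining, 20 min (2 × 10⁴ cells/well).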

In data set [12] the test system is 4T1 cells. The data set can be described thus: Cytotoxicity, CCK-8. The format is cell-based, mouse. The following applies: 4T1, CCK-8, 24 h, 1-200 μM; TPM1 finding at 100 μM or 200 μM. The gist of the method: as §2
In another data set the test system is PD-L1 in 4T1 cells. The data set can be described thus: Upregulation of PD-L1 induced by IFN-γ. The format is cell-based, mouse. The following applies: 4T1, 100 ng/mL, 24 h. In short, it runs like this: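 4T1 cells received mouse IFN-γ (100 ng/mL) in complete medium for 24 h. Western blot: cells PBS-washed three times, lysed on ice in RIPA buffer with 1% protease inhibitor, spun 13523 × g, 3 min, 4 °C; band density quantified. Flow cytometry: PBS-washed cells stained with BV421-labelled mouse anti-PD-L1 (1:200), 15 min, 4 °C, washed thrice.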

The next data set deals with PD-L1 in SKBR-3 cells. The data set can be described thus: Upregulation of PD-L1 induced by IFN-γ. The format is cell-based, human. The following applies: SKBR-3, 100 ng/mL, 24 h. In short, it runs like this: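 Recombinant human IFN-γ (100 ng/mL) added to complete medium of SKBR-3 cells for 24 h. Western blot: cells PBS-washed three times, lysed on ice in RIPA buffer with 1% protease inhibitor, spun 13523 × g, 3 min, 4 °C; band density quantified. Flow cytometry: PBS-washed cells stained with BV421-labelled human anti-PD-L1 (1:200), 15 min, 4 °C, washed thrice.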

T1 sequence (Q9NZQ7 19-239 limits assumed): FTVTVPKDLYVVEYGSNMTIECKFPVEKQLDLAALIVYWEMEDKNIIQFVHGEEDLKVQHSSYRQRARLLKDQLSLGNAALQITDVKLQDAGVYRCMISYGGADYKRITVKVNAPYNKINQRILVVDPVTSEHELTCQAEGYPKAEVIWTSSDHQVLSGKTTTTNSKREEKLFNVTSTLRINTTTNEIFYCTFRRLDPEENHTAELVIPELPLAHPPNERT
Chain of PD-L1 on SKBR-3 cells (Q9NZQ7 19-290): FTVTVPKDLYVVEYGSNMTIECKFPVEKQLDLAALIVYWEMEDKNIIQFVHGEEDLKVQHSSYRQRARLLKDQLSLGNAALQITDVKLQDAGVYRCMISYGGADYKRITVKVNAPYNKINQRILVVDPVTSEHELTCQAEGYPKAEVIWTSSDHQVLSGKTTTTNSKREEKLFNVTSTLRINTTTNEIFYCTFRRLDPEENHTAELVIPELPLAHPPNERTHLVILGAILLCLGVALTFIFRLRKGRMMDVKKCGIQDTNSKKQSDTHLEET
Chain of PD-L1 on the membrane of SKBR-3 cells (Q9NZQ7 19-290): as above
Chain of PD-L1 on 4T1 cells (Q9EP73 19-290): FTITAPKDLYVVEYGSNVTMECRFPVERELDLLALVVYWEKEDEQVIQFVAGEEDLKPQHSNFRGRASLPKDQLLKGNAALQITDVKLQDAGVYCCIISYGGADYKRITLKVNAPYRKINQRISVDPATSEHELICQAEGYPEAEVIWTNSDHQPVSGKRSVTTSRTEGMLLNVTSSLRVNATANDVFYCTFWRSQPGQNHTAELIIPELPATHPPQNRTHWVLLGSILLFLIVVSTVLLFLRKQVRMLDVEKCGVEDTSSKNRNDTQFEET

For the molecule “Ac-K(Ce6)-GGAAK-SGQYASYHCWCWRDPGRSGGSK [TPM2]”, the “change in PD-L1 expression levels before and after incubation” value at PD-L1 on 4T1 cells and on PD-L1 on SKBR-3 cells was “no significant changes” each time. The cytotoxicity entry in the data set with LLC cells is “No cytotoxicity”; in the data set with HFF cells, “no apparent cytotoxicity”; in the data set with SKBR-3 cells [5], “No cytotoxicity”; in the data set with 4T1 cells [12], “No cytotoxicity”. Further, the “location of Ce6 red fluorescence signals (CLSM)” value in the data set with 4T1 cells [1] and in the data set with SKBR-3 cells [4] was “inside cells rather than on the cell membranes” throughout. Further, the “morphology after incubation with PD-L1 proteins (TEM)” value in [2] was “no noticeable change in morphology”. Also, in data set [3], the “CD signals after incubation with PD-L1 protein” value is given as “No such change”. The “diameter of nanoparticles (DLS)” value in the data set “Particle size by DLS” was ~ 19 nm. Further, the “critical aggregation concentration (CAC)” value in data set [6] was 9.8 µM. For the same molecule, the “co-localization with PD-L1 on cell membrane” value in data set [7] is listed as “No apparent co-localization”. Also, the “serum TNF, IL-6 and IL-1β versus PBS and other groups” value in data set [8] is listed as “no significant difference”. For the same molecule, in data set [9], the “morphology of nanoparticles (TEM)” value is recorded as “spherical structure”. Besides, in the data set on mice bearing 4T1 tumour (ex vivo imaging), the “time of peak fluorescence intensity in the tumour” value is listed as 24 h. The “fluorescent signals in the tumour remained until” value in the data set on mice bearing 4T1 tumour turned out to be 48 h. In addition, in the data set “Zeta potential by DLS”, the “zeta potential of initial nanoparticles” value was “+19.6 mV”. Also, the “fate of internalized nanoparticles” value with 4T1 cells [10] is recorded as “predominately degraded in lysosomes”. For the same molecule, in [11], the “effect on T cell activity” value is reported as “no effect”.

B1: IFN-γ: human or mouse IFN-γ (PeproTech), 100 ng/mL, used to upregulate PD-L1 expression (protein, UniProt P01579 24-161, looked up)
Interferon gamma: QDPYVKEAENLKKYFNAGHSDVADNGTLFLGILKNWKEESDRKIMQSQIVSFYFKLFKNFKDDQSIQKSVETIKEDMNVKFFNSNKKKRDDFEKLTNYSVTDLNVQRKAIHELIQVMAELSPAAKTGKRKRSQMLFRG
Take B1: the “PD-L1 expression after IFN-γ treatment” value with PD-L1 in 4T1 cells and in the data set with PD-L1 in SKBR-3 cells was “increased PD-L1 expression” in each case.
